Measurements reported in ChEMBL document CHEMBL3045866, “A novel family of insect-selective peptide neurotoxins targeting insect large-conductance calcium-activated K+ channels isolated from the venom of the theraphosid spider Eucratoscelus constrictus” (Mol Pharmacol, 2011).
The source made the active and inactive calls. The rule behind the calls is not given here.

Columns and labels:
[1] = molecular target: Voltage-dependent calcium channel alpha-1 subunit (Blattella germanica) (UniProt O18323); assay: Inhibition of mid-low voltage activated Cav channel in Periplaneta americana (American cockroach) DUM neurons assessed as effect on voltage-dependent activation at 330 nM measured at holding potential -90 mV depolarized to +70 mV with 10 mV increments after 10 min by whole cell patch clamp assay
Method in brief: (§1)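 Ba2+ currents through M-LVA and HVA Cav channels recorded by whole-cell clamp in cockroach DUM neurons at 20–23°C. Toxin applied for 10 min via a perfusion needle. Peak IBa measured relative to control. For activation, steps from Vh -90 mV to +70 mV in 10-mV increments at 0.1 Hz. P-P/4 leak subtraction; n = 3.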

[2] = molecular target: Voltage-dependent calcium channel alpha-1 subunit (Blattella germanica) (UniProt O18323); assay: (§2) Inhibition of voltage-gated calcium channel Cav-mediated fast-transient current in Periplaneta americana (American cockroach) DUM neurons assessed as effect on voltage-dependent activation at 25 nM measured at holding potential -80 mV in 10 mV increments depolarized to +40 mV after 10 min by whole cell patch clamp assay in presence of CdCl2
Method in brief: (§3)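 BK(Ca) current in DUM neurons with 5 mM 4-AP in the bath. Toxin perfused for 10 min or to equilibrium; then 1 mM CdCl2 plus 30 nM ChTx added, and the residual current subtracted. 100-ms steps from Vh -80 mV to +30 mV, or to +40 mV in 10-mV increments for I–V. Peak (fast-transient) and 100-ms (late) amplitudes measured. IC50 from logistic fit; n = 3–6.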

[3] = test system: Mus musculus; assay: Neurotoxicity against Mus musculus C57BL/6 (mouse) assessed as convulsion at 500 pmol, icv; assay type: toxicity, organism-based; conditions: in vivo, icv_or_intrathecal
Method in brief: (§4)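 Female C57BL/6 mice (~20 g) lightly anesthetized with diethylether. 5 µl of sample in BSA solution injected into the left cerebral ventricle. Posture, behavior and neurotoxic signs observed; n = 2.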

[4] = test system: Mus musculus; assay: Neurotoxicity against Mus musculus C57BL/6 (mouse) assessed as extension of leg at 500 pmol, icv; assay type: toxicity, organism-based; conditions: in vivo, icv_or_intrathecal; method in brief: as §4
[5] = molecular target: Voltage-dependent calcium channel alpha-1 subunit (Blattella germanica) (UniProt O18323); assay: as §2, with “late-sustained” for “fast-transient”
[6] = molecular target: Voltage-gated sodium channel Nav1 alpha subunit (Periplaneta americana) (UniProt D0E0C1); assay: Inhibition of Nav channel in Periplaneta americana (American cockroach) DUM neurons assessed as effect on voltage-dependent activation at 330 nM measured at holding potential -90 mV depolarised to +70 mV with 10 mV increments for 10 min by whole cell patch clamp assay
Method in brief: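 Whole-cell voltage clamp of TTX-sensitive Na+ current in DUM neurons isolated from adult cockroaches and kept no longer than 24 h at 30°C. Bath (mM): NaCl 80, CsCl 5, CaCl2 1.8, TEA-Cl 50, 4-AP 5, HEPES 10, NiCl2 0.1, CdCl2 1, pH 7.4. Vh -90 mV; test pulse to -10 mV, or steps to +70 mV in 10-mV increments at 0.1 Hz. P-P/4 leak subtraction; 20–23°C.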

[7] = test system: Gryllus bimaculatus; assay: Neurotoxicity against third-instar nymph stage of Gryllus bimaculatus (cricket) assessed as mortality at 1.1 nmol/g measured at 15 min; assay type: functional, organism-based
[8] = Reversible inhibition of Potassium channel Kv in Periplaneta americana (American cockroach) DUM neurons at 330 nM measured at holding potential -90 mV depolarized to +30 mV after 10 min by whole cell patch clamp assay relative to control
[9] = test system: Mus musculus; assay: Neurotoxicity against Mus musculus C57BL/6 (mouse) assessed as tonic paralysis at 500 pmol, icv measured after 4 hr; assay type: toxicity, organism-based; conditions: in vivo, icv_or_intrathecal
[10] = test system: Gryllus bimaculatus; assay: Neurotoxicity against third-instar nymph stage of Gryllus bimaculatus (cricket) assessed as paralysis at 1.1 nmol/g measured within 5 min; assay type: functional, organism-based
[11] = test system: Mus musculus; assay: Neurotoxicity against Mus musculus C57BL/6 (mouse) assessed as extension of toes at 500 pmol, icv; assay type: toxicity, organism-based; conditions: in vivo, icv_or_intrathecal; method in brief: as §4
[12] = test system: Mus musculus; assay: Neurotoxicity against Mus musculus C57BL/6 (mouse) assessed as tonic paralysis at 500 pmol, icv; assay type: toxicity, organism-based; conditions: in vivo, icv_or_intrathecal; method in brief: as §4
[13] = Inhibition of delayed rectifier potassium channel IK(DR) in Periplaneta americana (American cockroach) DUM neurons assessed as effect on voltage-dependent activation at 330 nM measured at holding potential -90 mV depolarized to +40 mV with 100 ms increments after 10 min by whole cell voltage clamp …
[14] = molecular target: Voltage-dependent calcium channel alpha-1 subunit (Blattella germanica) (UniProt O18323); assay: Inhibition of high voltage activated Cav channel in Periplaneta americana (American cockroach) DUM neurons assessed as effect on voltage-dependent activation at 330 nM measured at holding potential -90 mV depolarized to +70 mV with 10 mV increments after 10 min by whole cell patch clamp assay; method in brief: as §1
[15] = molecular target: Voltage-dependent calcium channel alpha-1 subunit (Blattella germanica) (UniProt O18323); assay: Inhibition of voltage-gated calcium channel Cav-mediated fast-transient current in Periplaneta americana (American cockroach) DUM neurons assessed as measured at holding potential -80 mV depolarized to +40 mV after 10 min by whole cell patch clamp assay in presence of CdCl2; method in brief: as §3
[16] = Inhibition of transient A type potassium channel IK(A) in Periplaneta americana (American cockroach) DUM neurons at 330 nM measured at holding potential -90 mV depolarized to +30 mV after 10 min by whole cell patch clamp assay in presence of CdCl2 and ChTx
[17] = Inhibition of delayed rectifier potassium channel IK(DR) in Periplaneta americana (American cockroach) DUM neurons at 330 nM measured at holding potential -90 mV depolarized to +30 mV after 10 min by whole cell voltage clamp assay in presence of CdCl2 and ChTx relative to control
[18] = Inhibition of transient A type potassium channel IK(A) in Periplaneta americana (American cockroach) DUM neurons assessed as effect on voltage-dependent activation at 330 nM measured at holding potential -90 mV depolarized to +40 mV with 100 ms increments after 10 min by whole cell patch clamp …
[19] = molecular target: Voltage-dependent calcium channel alpha-1 subunit (Blattella germanica) (UniProt O18323); assay: Inhibition of voltage-gated calcium channel Cav-mediated late-sustained current in Periplaneta americana (American cockroach) DUM neurons assessed as measured at holding potential -80 mV depolarized to +40 mV after 10 min by whole cell patch clamp assay in presence of CdCl2; method in brief: as §3
[20] = test system: Mus musculus; assay: Neurotoxicity against Mus musculus C57BL/6 (mouse) assessed as ataxia at 500 pmol, icv; assay type: toxicity, organism-based; conditions: in vivo, icv_or_intrathecal; method in brief: as §4
[21] = test system: Mus musculus; assay: Neurotoxicity against Mus musculus C57BL/6 (mouse) assessed as cyanosis at 500 pmol, icv; assay type: toxicity, organism-based; conditions: in vivo, icv_or_intrathecal; method in brief: as §4
[22] = test system: Mus musculus; assay: Neurotoxicity against Mus musculus C57BL/6 (mouse) assessed as cyanosis at 500 pmol, icv measured after 4 hr; assay type: toxicity, organism-based; conditions: in vivo, icv_or_intrathecal
[23] = test system: Mus musculus; assay: Neurotoxicity against Mus musculus C57BL/6 (mouse) assessed as respiratory paralysis at 500 pmol, icv; assay type: toxicity, organism-based; conditions: in vivo, icv_or_intrathecal; method in brief: as §4
[24] = test system: Mus musculus; assay: Neurotoxicity against Mus musculus C57BL/6 (mouse) assessed as tail erection at 500 pmol, icv; assay type: toxicity, organism-based; conditions: in vivo, icv_or_intrathecal; method in brief: as §4
[25] = molecular target: Voltage-gated sodium channel Nav1 alpha subunit (Periplaneta americana) (UniProt D0E0C1); conditions: 300 nM

Chain of Voltage-dependent calcium channel alpha-1 subunit (Blattella germanica) (O18323 as listed by the source): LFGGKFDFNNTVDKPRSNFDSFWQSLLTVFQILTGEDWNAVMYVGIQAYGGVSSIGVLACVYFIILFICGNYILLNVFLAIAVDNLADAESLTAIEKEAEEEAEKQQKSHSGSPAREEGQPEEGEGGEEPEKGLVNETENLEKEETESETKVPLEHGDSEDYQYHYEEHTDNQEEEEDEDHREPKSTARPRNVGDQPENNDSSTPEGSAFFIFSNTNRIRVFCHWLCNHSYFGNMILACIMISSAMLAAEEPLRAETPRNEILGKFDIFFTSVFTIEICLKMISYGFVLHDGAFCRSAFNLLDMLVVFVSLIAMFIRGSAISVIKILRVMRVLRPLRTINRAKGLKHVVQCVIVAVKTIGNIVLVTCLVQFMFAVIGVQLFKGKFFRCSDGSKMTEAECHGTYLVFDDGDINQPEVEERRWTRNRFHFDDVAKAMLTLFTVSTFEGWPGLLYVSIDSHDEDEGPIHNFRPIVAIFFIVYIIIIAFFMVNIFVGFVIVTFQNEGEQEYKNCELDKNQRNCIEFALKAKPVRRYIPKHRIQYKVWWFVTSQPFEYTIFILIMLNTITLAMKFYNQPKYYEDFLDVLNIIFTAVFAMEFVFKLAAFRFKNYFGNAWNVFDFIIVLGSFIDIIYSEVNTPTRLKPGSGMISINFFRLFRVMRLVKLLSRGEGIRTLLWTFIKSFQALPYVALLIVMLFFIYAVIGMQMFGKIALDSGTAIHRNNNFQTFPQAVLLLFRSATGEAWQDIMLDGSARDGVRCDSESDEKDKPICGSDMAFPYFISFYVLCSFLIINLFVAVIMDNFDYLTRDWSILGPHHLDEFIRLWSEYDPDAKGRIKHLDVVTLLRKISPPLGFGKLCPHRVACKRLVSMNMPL
Chain of Voltage-gated sodium channel Nav1 alpha subunit (Periplaneta americana) (D0E0C1 as listed by the source): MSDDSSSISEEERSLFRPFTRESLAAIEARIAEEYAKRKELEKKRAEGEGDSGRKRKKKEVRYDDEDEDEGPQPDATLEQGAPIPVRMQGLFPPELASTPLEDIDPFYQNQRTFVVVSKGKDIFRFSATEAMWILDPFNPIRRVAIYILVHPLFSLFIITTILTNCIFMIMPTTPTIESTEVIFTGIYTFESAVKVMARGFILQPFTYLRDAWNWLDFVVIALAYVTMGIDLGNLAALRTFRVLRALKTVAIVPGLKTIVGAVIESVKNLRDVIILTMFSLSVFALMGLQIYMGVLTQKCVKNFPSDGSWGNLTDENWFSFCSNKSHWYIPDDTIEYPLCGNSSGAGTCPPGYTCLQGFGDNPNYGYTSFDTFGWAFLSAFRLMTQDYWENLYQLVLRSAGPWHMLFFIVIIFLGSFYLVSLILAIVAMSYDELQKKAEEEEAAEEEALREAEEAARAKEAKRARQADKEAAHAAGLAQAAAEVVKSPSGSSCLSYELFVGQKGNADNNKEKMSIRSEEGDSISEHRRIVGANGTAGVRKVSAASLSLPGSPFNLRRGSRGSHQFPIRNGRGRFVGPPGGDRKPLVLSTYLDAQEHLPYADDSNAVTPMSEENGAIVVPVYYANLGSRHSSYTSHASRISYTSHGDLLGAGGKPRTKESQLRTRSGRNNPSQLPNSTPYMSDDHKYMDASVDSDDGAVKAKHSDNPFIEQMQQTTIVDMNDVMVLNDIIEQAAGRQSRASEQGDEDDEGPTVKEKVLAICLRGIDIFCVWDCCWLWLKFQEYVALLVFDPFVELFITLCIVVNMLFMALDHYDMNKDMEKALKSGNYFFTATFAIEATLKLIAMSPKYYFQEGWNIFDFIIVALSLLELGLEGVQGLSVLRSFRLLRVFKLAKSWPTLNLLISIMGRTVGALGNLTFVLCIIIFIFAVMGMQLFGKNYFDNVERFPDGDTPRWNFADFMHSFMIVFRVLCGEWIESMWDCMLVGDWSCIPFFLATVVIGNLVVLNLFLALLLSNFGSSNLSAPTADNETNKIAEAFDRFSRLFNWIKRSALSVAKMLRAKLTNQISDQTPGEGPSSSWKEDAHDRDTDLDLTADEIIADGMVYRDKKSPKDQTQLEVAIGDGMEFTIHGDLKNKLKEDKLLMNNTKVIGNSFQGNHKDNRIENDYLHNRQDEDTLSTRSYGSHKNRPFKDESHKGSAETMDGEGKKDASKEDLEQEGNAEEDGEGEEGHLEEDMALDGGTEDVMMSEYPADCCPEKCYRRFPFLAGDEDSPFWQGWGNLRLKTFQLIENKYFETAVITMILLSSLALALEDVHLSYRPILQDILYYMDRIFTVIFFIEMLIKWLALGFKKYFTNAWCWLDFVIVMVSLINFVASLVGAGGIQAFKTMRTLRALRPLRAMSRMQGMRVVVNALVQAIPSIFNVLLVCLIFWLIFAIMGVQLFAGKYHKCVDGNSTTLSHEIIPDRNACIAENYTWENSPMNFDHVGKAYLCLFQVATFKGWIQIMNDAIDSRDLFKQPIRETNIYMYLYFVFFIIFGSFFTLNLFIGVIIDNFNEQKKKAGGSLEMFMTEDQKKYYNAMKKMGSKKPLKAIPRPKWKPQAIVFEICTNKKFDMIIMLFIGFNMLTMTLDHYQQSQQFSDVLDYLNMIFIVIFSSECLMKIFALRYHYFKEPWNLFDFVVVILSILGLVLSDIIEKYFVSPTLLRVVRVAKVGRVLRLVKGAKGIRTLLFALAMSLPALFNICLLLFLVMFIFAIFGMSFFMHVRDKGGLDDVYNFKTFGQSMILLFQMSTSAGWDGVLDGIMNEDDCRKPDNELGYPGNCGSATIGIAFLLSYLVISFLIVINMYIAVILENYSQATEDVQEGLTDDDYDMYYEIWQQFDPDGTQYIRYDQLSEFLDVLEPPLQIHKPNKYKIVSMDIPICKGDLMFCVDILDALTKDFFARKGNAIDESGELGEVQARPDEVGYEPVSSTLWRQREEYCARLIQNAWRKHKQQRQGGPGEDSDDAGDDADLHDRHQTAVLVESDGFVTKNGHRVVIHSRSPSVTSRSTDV

Q: Which results are given for `CSCC[C@@H]1NC(=O)[C@H](CCCCN)NC(=O)[C@H](Cc2ccccc2)NC(=O)[C@H](CCC(N)=O)NC(=O)[C@@H](NC(=O)[C@@H](N)Cc2ccc(O)cc2)CSSC[C@@H]2NC(=O)[C@@H]3CSSC[C@@H](C(=O)N[C@@H](CCCCN)C(=O)N[C@@H](CC(C)C)C(=O)N[C@@H](CC(N)=O)C(=O)N[C@@H](CC(C)C)C(=O)O)NC(=O)[C@H](Cc4c[nH]c5ccccc45)NC(=O)[C@H](CC(C)C)NC(=O)[C@H](CCCNC(=N)N)NC(=O)[C@H](CSSC[C@H](NC(=O)[C@H]([C@@H](C)O)NC(=O)[C@H](Cc4c[nH]c5ccccc45)NC1=O)C(=O)N[C@@H](CC(=O)O)C(=O)N[C@@H](CO)C(=O)N[C@@H](CCC(=O)O)C(=O)N[C@@H](CCCNC(=N)N)C(=O)N[C@@H](CCCCN)C(=O)N3)NC(=O)[C@H](C(C)C)NC(=O)[C@H](CCSC)NC(=O)[C@H](CC(=O)O)NC(=O)[C@H](CCC(=O)O)NC2=O`?
A: inhibition [1]: inactive; inhibition [2]: inactive; Activity [3]: Toxic; Activity [4]: Toxic; inhibition [5]: inactive; inhibition [6]: inactive; Activity [7]: Active; inhibition [8]: Active; Activity [9]: Non-toxic; Activity [10]: Active; Activity [11]: Toxic; Activity [12]: Toxic; inhibition [13]: inactive; inhibition [14]: inactive; inhibition [15]: Dose-dependent effect; inhibition [16]: inactive; inhibition [17]: inactive; inhibition [18]: inactive; inhibition [19]: Dose-dependent effect; Activity [20]: Toxic; Activity [21]: Toxic; Activity [22]: Non-toxic; Activity [23]: Toxic; Activity [24]: Toxic

Q: With `NC1=N[C@H](O)[C@H]2[C@H]3O[C@]4(O)O[C@@H]([C@@H](O)[C@@]2(N1)[C@@H]4O)[C@]3(O)CO` as the compound, how does the inhibition [25] read?
A: Active
